# Experimental data from PubChem BioAssay.
# The source made the active and inactive calls. Cut-off read from the data, not from the text of the source, unless noted: active = inhibition above about 30%; inactive = the rest.
# How the values were obtained:
# [1] = HUVEC growth inhibition – cell-based, human, primary screen (AID 575;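 active = viability at or below 30% in both replicate assays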;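 note: 100% = median of untreated cell wells with 0.1% DMSO on each plate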); conditions: HUVEC proliferation, CellTiter-Glo luminescence, 72 h; at 10 µM; stronger effect = lower value
# Procedure, shortened: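 System – primary HUVEC, no more than 12 passages · Medium – Low-serum (2% FBS) EBM, supplemented · Times – 72 h exposure, 37 °C, 5% CO2, 30 min RT equilibration · Measured by – luminescent ATP assay · Read-out – % viability relative to median vehicle-well signal on each plate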
# [2] = growth inhibitors of H69AR lung tumor, primary screen, human, duplicate replicates (AID 580;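 active = viability at or under a set limit in both replicates, limit being median viability minus 3 SD, cut at about 48% in these data, passing the limit was not always enough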;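 note: 100% = mean luminescence of untreated wells and 0% = no signal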); conditions: H69AR lung tumor cells viability, ATP luminescence, 72 h; at 10 µM; stronger effect = lower value
# [3] = reversal of MRP1-mediated doxorubicin resistance, pilot screen, H69AR cells, doxorubicin co-treatment (AID 601;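 active = viability loss from added drug above about 55%, and viability with drug at most 40%, in both replicates, limit read from the data, passing the limit was not always enough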); conditions: CellTiter-Glo, 72 h, at 10 µM; for differential viability (reversal): stronger effect = higher value
# [4] = 384-well plate pilot, post-Golgi transport modulator project, inhibition of yeast transport mutant growth (AID 636; in the data active = inhibition above about 31%); conditions: absorbance 615 nm, about 18 h, stronger effect = higher value
# [5] = growth suppression of yeast trafficking mutant, preliminary HTS, modulators of trafficking downstream of Golgi apparatus project, 1536-format plate, OD 615 nm (AID 637); conditions: yeast transport mutant growth, absorbance 615 nm, 18 h; stronger effect = higher value
# [6] = H69AR cells + 2 uM doxorubicin, measured here: viability with 2 uM doxorubicin, stronger effect = lower value
# [7] = H69AR cells, compound alone cytotoxicity
SMILES,viability [1],viability [2],differential viability (reversal) ([3]; H69AR cells + 2 uM doxorubicin),"viability [3, 6] [%]","viability [3, 7] [%]",inhibition [4],inhibition [5]
Cc1cc(C)n(Cc2nc3ccccc3n2C)n1,92.9% (inactive),99% (inactive),8.18% (inactive),90.9,99,0.52% (inactive),4.92% (inactive)
CCOc1cc(S(=O)(=O)NCc2ccc3c(c2)OCO3)ccc1F,95.4% (inactive),97.9% (inactive),4.41% (inactive),93.5,97.9,-4.8% (inactive),4.76% (inactive)
Cc1ccccc1C(=O)N1CCC(C(=O)Nc2ccc(S(=O)(=O)N3CCCC3)cc2)CC1,97.1% (inactive),78.8% (inactive),-3.87% (inactive),82.7,78.8,-4.55% (inactive),-3.49% (inactive)
CCOc1ccccc1C(=O)NCCCn1ccnc1,95.3% (inactive),91.9% (inactive),4.38% (inactive),87.5,91.9,-4.42% (inactive),2.7% (inactive)
O=C(Nc1nc(-c2ccc(S(=O)(=O)N3CCCC3)cc2)cs1)C1COc2ccccc2O1 (stereo not given),79.1% (inactive),90.3% (inactive),-1.52% (inactive),91.8,90.3,-3.73% (inactive),-6.83% (inactive)
COc1nc(OC)nc(N2CCC(NC(=O)C(Cc3ccc(C(C)C)cc3)NC(C)=O)CC2)n1 (stereo not given),110% (inactive),64.4% (inactive),-3.67% (inactive),68,64.4,-7.5% (inactive),1.59% (inactive)
Cc1nnc(SCC(=O)N2CCC(C(N)=O)CC2)s1,93.5% (inactive),91.2% (inactive),-8.62% (inactive),99.8,91.2,-1.2% (inactive),-5.24% (inactive)
CCN(C(=O)c1c(-c2ccccc2)noc1C)c1ccccc1,100% (inactive),93.8% (inactive),9.52% (inactive),84.3,93.8,-1.18% (inactive),14.9% (inactive)
CC1=C(C(N)=O)C(c2ccc(Cl)cc2Cl)n2ncnc2N1 (stereo not given),91.8% (inactive),101% (inactive),16.7% (inactive),84.7,101,0% (inactive),6.19% (inactive)
O=C1CN(c2ccccc2F)C(=O)CN1c1ccccc1F,112% (inactive),102% (inactive),10.3% (inactive),92.2,102,-1.97% (inactive),-0.63% (inactive)
CCCc1cc(=O)[nH]c(/N=C(\N)Nc2ccccc2)n1,80.8% (inactive),82.4% (inactive),-13.9% (inactive),96.3,82.4,-0.13% (inactive),3.49% (inactive)
Cn1c(-c2ccc(F)cc2)cnc1NCc1ccccc1,108% (inactive),66.2% (inactive),-15.4% (inactive),81.6,66.2,-3.03% (inactive),4.6% (inactive)
CC(C(=O)N1c2ccc(F)cc2CCC1C)N1C(=O)c2ccccc2C1=O (stereo not given),114% (inactive),91.3% (inactive),11.5% (inactive),79.8,91.3,-5.26% (inactive),8.73% (inactive)
Cc1cccc2cc(C#N)c(SCCN3CCCCC3)nc12,61.8% (inactive),68.2% (inactive),-10% (inactive),78.2,68.2,1.35% (inactive),-0.18% (inactive)
CCCc1nc2ccccc2c2nc(N)nn12,99.8% (inactive),94.1% (inactive),12.3% (inactive),81.8,94.1,-5.26% (inactive),0.95% (inactive)
C=CCn1c(=S)[nH]c2nc3c(cc2c1=O)COC(C)(C)C3,90% (inactive),77.8% (inactive),5.84% (inactive),72,77.8,-5.06% (inactive),2.86% (inactive)
COc1ccc(-c2nc(C(N)=O)c3[nH]c(=O)n(-c4cccc(Cl)c4)c3n2)cc1OC,3.29% (active),1.2% (active),-0.93% (inactive),2.13,1.2,6.23% (inactive),-0.33% (inactive)
O=C(c1ccccc1)N1CCN(Cc2ccccc2Br)CC1,105% (inactive),92.3% (inactive),2.89% (inactive),89.4,92.3,-4.53% (inactive),-4.6% (inactive)
Brc1ccc(-c2nnc3sc(CN4CCC5(CC4)OCCO5)cn23)cc1,113% (inactive),95.9% (inactive),7.72% (inactive),88.1,95.9,-2.08% (inactive),-2.22% (inactive)
CCOC(=O)CSc1nnc(-c2ccc(Cl)cc2Cl)o1,105% (inactive),101% (inactive),3.39% (inactive),97.4,101,-5.07% (inactive),-0.16% (inactive)
